Test results reported in article PMC10390885 (Clinical Cancer Research, 2023).
Several values for one entry are separate records, joined by “and”; a condition that tells them apart may be missing. Equal entries are not always repeated. Entries after “also recorded” stand apart in the source; their conditions may differ. Where two headings read alike, the source gives them in different places.

Tests used:
[1] = system: advanced ER-positive HER2-negative breast cancer; conditions: cited from earlier work
[2] = system: ER; conditions: ER+ cell lines; preclinical studies; cited from earlier work
[3] = system: postmenopausal women with ER+/HER2− locally advanced or metastatic breast cancer; assay: Phase I safety: adverse events; type: in vivo, human
In short: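 Oral tablets were given as a single lead-in dose on day −7, then once daily from day 1 in 28-day cycles. Escalation used a 3+3 design, starting at 600 mg/day with 400 mg steps, plus an expansion cohort at 1,400 mg/day. DLT window ran from day −7 through cycle 1 (35 days). AEs were graded by NCI CTCAE v4.0. All patients dosed on cycle 1 day 1 were included, summarised descriptively.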

[4] = system: ER; assay: [18F]-fluoroestradiol; type: in vivo, human; conditions: cycle 2 day 3 vs baseline; 9 patients with FES-avid disease; 600, 1,000, 1,400 mg
[5] = system: ER; assay: IHC of ER protein in baseline and on-treatment biopsies; type: in vivo, human; conditions: on-treatment (cycle 2 or 3, day 8) vs baseline biopsies
In short: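 Baseline and on-treatment tumour biopsies (cycle 2 or 3, day 8) were stained for ER by IHC in one laboratory and scored by one pathologist. H-score (0–300) = 3×% strong-intensity nuclei + 2×% intermediate + 1×% weak nuclei among tumour cells. Paired samples only.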

[6] = system: ER+/HER2− advanced or metastatic breast cancer; assay: Antitumor activity by RECIST v1.1; type: in vivo, human
[7] = system: PIK3CA/AKT1 mutations in ctDNA; assay: ctDNA BEAMing digital PCR, PIK3CA/AKT1 mutant allele frequency; type: in vivo, human; conditions: first postbaseline ctDNA sample (cycle 3 day 1 or end-of-treatment)
In short: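 Hotspot mutations were measured in plasma ctDNA by BEAMing digital PCR: AKT1 E17K and PIK3CA C420R, E542K, E545G/K, Q546K, M1043I, H1047L/R/Y. Mutant allele fraction at baseline was compared with the first available post-baseline sample (cycle 3 day 1 or end of treatment) in paired samples.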

[8] = system: ESR1 mutations in ctDNA; assay: FACT next-generation sequencing ctDNA assay; type: in vivo, human; conditions: 1,400 mg; vs 52% pretreatment
[9] = system: ESR1 mutant and wild-type patient-derived xenograft models of ER+ breast cancer; conditions: preclinical, cited from earlier work
[10] = system: ER; conditions: preclinical studies; cited from earlier work
[11] = N = 42, considered related to study drug, any grade
[12] = N = 42, considered related to study drug, grade 3
[13] = N = 42, regardless of causality, any grade
[14] = N = 42, regardless of causality, grade 3

SMILES: C[C@]12CC[C@@H]3c4ccc(O)cc4C[C@@H](CCCCCCCCC[S+]([O-])CCCC(F)(F)C(F)(F)F)[C@H]3[C@@H]1CC[C@@H]2O (stereo partly drawn) [fulvestrant]
- Median PFS ([1]; SERENA-2, patients treated with fulvestrant): 3.7 months

SMILES: CC/C(=C(/c1ccc(/C=C/C(=O)O)cc1)c1ccc2[nH]ncc2c1)c1ccc(F)cc1Cl [GDC-0810, reference compound]
- ER antagonist/agonist profile [2]: partial agonism

SMILES: CC1=C(c2cccc(O)c2)[C@H](c2ccc(OCCN3CC(CF)C3)cc2)Oc2ccc(O)cc21 [GDC-0927]
- AEs leading to withdrawal ([3]; N = 42): no reports and None
- Deaths ([3]; N = 42): no deaths; also recorded: no reports
- Dose modifications due to AEs ([3]; N = 42): no dose modifications
- Grade 4 or grade 5 AEs ([3]; N = 42): no grade 4 or grade 5 AEs; also recorded: no grade 4 or 5 AEs
- Treatment-related serious adverse events (SAE) ([3]; N = 42): no reports
- Patients with any adverse events ([3]; N = 42, 600-1,400 mg once daily oral, regardless of causality, any grade): 37 n (%) and 37 (88) n (%)
- Constipation [3, 11]: 6 n (%) and 6 (14) n (%)
- Diarrhea [3, 11]: 5 n (%) and 5 (12) n (%)
- Fatigue [3, 11]: 5 n (%) and 5 (12) n (%)
- Hot flush [3, 11]: 8 n (%) and 8 (19) n (%)
- Nausea [3, 11]: 8 n (%) and 8 (19) n (%)
- Patients with at least one adverse event [3, 11]: 30 n (%) and 30 (71) n (%)
- Total number of events [3, 11]: 109
- Constipation [3, 12]: 0 n (%)
- Diarrhea [3, 12]: 0 n (%)
- Fatigue [3, 12]: 0 n (%)
- Hot flush [3, 12]: 0 n (%)
- Nausea [3, 12]: 0 n (%)
- Patients with at least one adverse event [3, 12]: 0 n (%)
- Total number of events [3, 12]: 0
- Anemia [3, 13]: 6 n (%) and 6 (14) n (%)
- Arthralgia [3, 13]: 8 n (%) and 8 (19) n (%)
- Aspartate aminotransferase (AST) increased [3, 13]: 5 (12) n (%)
- Asthenia [3, 13]: 5 (12) n (%)
- Back pain [3, 13]: 7 n (%) and 7 (17) n (%)
- Constipation [3, 13]: 9 n (%) and 9 (21) n (%)
- Cough [3, 13]: 5 (12) n (%)
- Diarrhea [3, 13]: 9 n (%) and 9 (21) n (%)
- Fatigue [3, 13]: 8 n (%) and 8 (19) n (%)
- Headache [3, 13]: 6 n (%) and 6 (14) n (%)
- Hot flush [3, 13]: 8 n (%) and 8 (19) n (%)
- Nausea [3, 13]: 14 n (%) and 14 (33) n (%)
- Pain in extremity [3, 13]: 5 (12) n (%)
- Vomiting [3, 13]: 7 n (%) and 7 (17) n (%)
- Anemia [3, 14]: 0 n (%)
- Arthralgia [3, 14]: 0 n (%)
- Aspartate aminotransferase (AST) increased [3, 14]: 0 n (%)
- Asthenia [3, 14]: 1 (2) n (%)
- Back pain [3, 14]: 2 n (%) and 2 (5) n (%)
- Constipation [3, 14]: 0 n (%)
- Cough [3, 14]: 0 n (%)
- Diarrhea [3, 14]: 0 n (%)
- Fatigue [3, 14]: 0 n (%)
- Headache [3, 14]: 0 n (%)
- Hot flush [3, 14]: 0 n (%)
- Nausea [3, 14]: 0 n (%)
- Pain in extremity [3, 14]: 0 n (%)
- Patients with any adverse events [3, 14]: 9 (21) n (%)
- Vomiting [3, 14]: 0 n (%)
- Patients with AEs that led to dose interruptions ([3]; N = 42, seven patients): 17%
- Patients with at least one SAE considered unrelated to GDC-0927 ([3]; N = 42, seven patients): 17%
- Patients with AEs of special interest (grade 2 deep vein thrombosis, grade 2 jugular vein thrombosis) ([3]; N = 42, two patients, both considered unrelated): 5%
- DLTs ([3]; day −7 through first cycle (35 days), 600-1,400 mg/day): no reports of DLTs
- MTD ([3]; oral once daily, doses up to the MAD of 1,400 mg/day): not reached
- Reduction in FES uptake [4]: > 90%
- Reduction in ER expression (ER protein, IHC), average [5]: approximately 40%
- Confirmed complete or partial responses ([6]; N = 42): no complete or partial responses; also recorded: no confirmed CRs or PRs
- Patients with confirmed best overall response of non-CR/PD ([6]; five patients, all at 1,400 mg): 14%
- Patients achieving clinical benefit ([6]; patients with baseline ctDNA ESR1 mutation(s), six of 22): 27%
- Patients achieving clinical benefit ([6]; patients without detectable baseline ctDNA ESR1 mutations, 6 of 20): 30%
- Patients with decline in PIK3CA/AKT1 MAF [7]: 8 of 13
- Prevalence of ESR1 mutations in on-treatment samples [8]: 35%
- Tolerability at efficacious dose range ([9]; 10–100 mg/kg/day): well tolerated
- Antitumor activity in xenograft models ([9]; ER+ breast cancer xenograft models): induces tumor regression; also recorded: dose-dependent antitumor activity
- In vivo efficacious dose range [9]: 10 to 100 mg/kg/day
- ER antagonist/agonist profile [2]: full antagonist profile
- ER degradation [2]: ER degradation in all ER^+ cell lines tested
- ER agonism in the uterus [10]: lacked ER agonism

SMILES: C[C@@H]1Cc2c(ccc3[nH]ncc23)[C@@H](c2ccc(NC3CN(CCCF)C3)cn2)N1CC(F)(F)F [camizestrant]
- Median PFS ([1]; SERENA-2, camizestrant 75 mg): 7.2 months
- Median PFS ([1]; SERENA-2, camizestrant 150 mg): 7.7 months
